# Experimental data taken from ChEMBL document CHEMBL1147243, “Antitumor agents. 228. five new agarofurans, Reissantins A-E, and cytotoxic principles from Reissantia buchananii” (2003).
# Activity calls are given as the source filed them. The calls are words filed in the database; no cut-off is given here.
# Key:
# HCT-8 [1] = assay: Cytotoxicity against human HCT8 cells after 3 days by SRB assay; type: functional; conditions: HCT-8, 72 h, read-out: ED50 (the source's name)
# Procedure, shortened: (§1)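 Tumour lines kept in RPMI-1640 with 25 mM HEPES, 0.25% sodium bicarbonate, 10% FBS and 100 µg/mL kanamycin. Freshly trypsinized cells were seeded at 1500-7500 per well with compound from DMSO-diluted stock. After 3 days, attached cells were fixed with cold 50% TCA, stained with 0.4% SRB, and the bound dye was solubilized and read at 562 nm. ED50 is the concentration giving 50% growth reduction.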
# KB = assay: Cytotoxicity against human KB cells after 3 days by SRB assay; type: functional; conditions: 72 h, read-out: ED50 (the source's name); procedure, shortened: as §1
# [2] = Cytotoxicity against human KBVIN cells after 3 days by SRB assay; type: functional; conditions: 72 h, read-out: ED50 (the source's name)
# Procedure, shortened: (§2)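 Freshly trypsinized cells from T-25 stock cultures were seeded at 1500-7500 cells/well with compound added from DMSO-diluted stock. The medium was RPMI-1640 with 25 mM HEPES, 0.25% sodium bicarbonate, 10% FBS and 100 µg/mL kanamycin. After 3 days, attached cells were fixed with cold 50% TCA, stained with 0.4% SRB, and the bound dye solubilized and read at 562 nm. ED50 is the concentration giving 50% growth reduction.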
# [3] = Cytotoxicity against human U87MG cells after 3 days by SRB assay; type: functional, U-87MG ATCC; conditions: U-87 MG, 72 h, read-out: ED50 (the source's name); procedure, shortened: as §2
# PC-3 = assay: Cytotoxicity against human PC3 cells after 3 days by SRB assay; type: functional; conditions: PC-3, 72 h, read-out: ED50 (the source's name); procedure, shortened: as §1
# 1A9 [4] = assay: Cytotoxicity against human 1A9 cells after 3 days by SRB assay; type: functional; conditions: 1A9, 72 h, read-out: ED50 (the source's name); procedure, shortened: as §1
# 1A9/ptx-10 [5] = assay: Cytotoxicity against human 1A9/PTX10 cells after 3 days by SRB assay; type: functional; conditions: 1A9/ptx-10, 72 h, read-out: ED50 (the source's name); procedure, shortened: as §1
# 1A9 [6] = assay: Cytotoxicity against human 1A9 cells after 6 days by SRB assay; type: functional; conditions: 1A9, 144 h, read-out: ED50 (the source's name)
# Procedure, shortened: (§3)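 Cells were grown in RPMI-1640 supplemented with 25 mM HEPES, 0.25% sodium bicarbonate, 10% FBS and 100 µg/mL kanamycin. Freshly trypsinized cells were plated at 1500-7500 per well with compound from DMSO-diluted stock over a 6-day assay period. Cells were fixed with cold 50% TCA and stained with 0.4% SRB, and the solubilized dye was read at 562 nm. ED50 is the concentration reducing growth by 50%.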
# 1A9/ptx-10 [7] = assay: Cytotoxicity against human 1A9/PTX10 cells after 6 days by SRB assay; type: functional; conditions: 1A9/ptx-10, 144 h, read-out: ED50 (the source's name); procedure, shortened: as §3
# A549 = assay: Cytotoxicity against human A549 cells after 3 days by SRB assay; type: functional; conditions: A549, 72 h, read-out: ED50 (the source's name); procedure, shortened: as §1
# MCF7 = assay: Cytotoxicity against human MCF7 cells after 3 days by SRB assay; type: functional; conditions: MCF7, 72 h, read-out: ED50 (the source's name); procedure, shortened: as §1
# HCT-8 [8] = assay: Cytotoxicity against human HCT8 cells at 20 ug/ml after 3 days by SRB assay; type: functional, cell-based
# KBVIN = assay: Cytotoxicity against human KBVIN cells at 20 ug/ml after 3 days by SRB assay; type: functional, cell-based
# U-87MG ATCC = assay: Cytotoxicity against human U87MG cells at 20 ug/ml after 3 days by SRB assay; type: functional, cell-based
# 1A9 [9] = assay: Cytotoxicity against human 1A9 cells at 20 ug/ml after 6 days by SRB assay; type: functional, cell-based
Compound,EC50 (HCT-8 [1]) [µg/mL],EC50 (KB) [µg/mL],EC50 [2] [µg/mL],EC50 [3] [µg/mL],EC50 (PC-3) [µg/mL],EC50 (1A9 [4]) [µg/mL],EC50 (1A9/ptx-10 [5]) [µg/mL],EC50 (1A9 [6]) [µg/mL],EC50 (1A9/ptx-10 [7]) [µg/mL],EC50 (A549) [µg/mL],EC50 (MCF7) [µg/mL],Activity (HCT-8 [8]),Activity (KBVIN),Activity (U-87MG ATCC),Activity (1A9 [9])
CC1=C(O)C(=O)C=C2C1=CC=C1[C@@]2(C)CC[C@@]2(C)[C@@H]3C[C@](C)(C(=O)O)CC[C@]3(C)CC[C@]12C [CELASTROL],0.23,0.2,0.34,0.22,0.27,0.091,0.1,0.11,0.11,0.25,0.21,,,,
CC(=O)O[C@H]1CC[C@](C)(O)[C@]23OC(C)(C)[C@H]([C@H](O)[C@H](OC(=O)c4ccccc4)[C@]12C)[C@H]3O [REISSANTIN D],,> 20,,,> 20,> 20,> 20,> 20,> 20,> 20,16.2,inactive,inactive,inactive,
CC(=O)O[C@H]1[C@@H]2[C@@H](OC(=O)c3ccc(=O)n(C)c3)[C@@]3(OC2(C)C)[C@@](C)([C@@H](OC(C)=O)CC[C@]3(C)O)[C@H]1OC(=O)c1ccccc1 [REISSANTIN A],> 20,> 20,,,> 20,> 20,> 20,> 20,> 20,> 20,> 20,,inactive,inactive,
CC(=O)O[C@H]1[C@@H]2[C@@H](OC(=O)c3ccc(=O)n(C)c3)[C@@]3(OC2(C)C)[C@](C)([C@H]1OC(=O)c1ccccc1)[C@@H](OC(C)=O)[C@@H](OC(=O)c1ccccc1)C[C@]3(C)O [REISSANTIN B],> 20,11.7,17.1,> 20,> 20,17.1,> 20,13.7,15.3,15.3,> 20,,,,
COC(=O)[C@]1(C)CC[C@]2(C)CC[C@]3(C)C4=CC(=O)c5c(cc(O)c(O)c5C)[C@]4(C)CC[C@@]3(C)[C@@H]2C1,14.1,14.5,16.6,> 20,> 20,11.7,12.4,10.7,7.1,16.4,12.8,,,,
CC1(C)CC[C@]2(C)CC[C@]3(C)C(=CC[C@@H]4[C@@]5(C)CC[C@H](O)C(C)(C)C5C(=O)C[C@]43C)[C@H]2C1 (some centres undefined),13.7,13,14.7,6.7,15.1,11.4,11,11.3,11.2,13.3,14.6,,,,
CC[C@H](CC[C@@H](C)[C@H]1CC[C@H]2[C@@H]3CC=C4C[C@@H](O)CC[C@]4(C)[C@H]3CC[C@]12C)C(C)C [BETA-SITOSTEROL],> 20,> 20,> 20,> 20,> 20,16.8,20,10.6,9.5,> 20,> 20,,,,
COC(=O)[C@]1(C)CC[C@]2(C)CC[C@]3(C)C4=CC=C5C(=CC(=O)C(O)=C5C)[C@]4(C)CC[C@@]3(C)[C@@H]2C1 [PRISTIMERIN],0.15,0.1,0.29,0.17,0.23,0.1,0.11,0.11,0.076,0.31,0.14,,,,
CC(=O)O[C@H]1C(=O)[C@@]2(C)[C@H]([C@H](OC(=O)c3ccccc3)[C@]3(O)C[C@H](OC(=O)[C@H](O)[C@@H](NC(=O)c4ccccc4)c4ccccc4)C(C)=C1C3(C)C)[C@]1(OC(C)=O)CO[C@@H]1C[C@@H]2O [PACLITAXEL],0.011,0.001,,,,0.002,,0.041,,0.005,,,,,
CC(=O)O[C@H]1[C@@H]2[C@@H](O)[C@@]3(OC2(C)C)[C@@](C)([C@@H](OC(C)=O)CC[C@]3(C)O)[C@H]1OC(=O)c1ccccc1 [REISSANTIN E],> 20,14.4,16.5,,> 20,> 20,> 20,,> 20,> 20,> 20,,,inactive,inactive
